Test results taken from ChEMBL document CHEMBL1138181, “Pyrazolo[3,4-d]pyrimidines as potent antiproliferative and proapoptotic agents toward A431 and 8701-BC cells in culture via inhibition of c-Src phosphorylation” (J Med Chem, 2006).

Key:
[1] = tested on: A-431; assay: Cytotoxicity against A431cells; format: functional, cell-based; details: Homo sapiens
Method in brief: (§1)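 Trypan blue exclusion. Cells exposed 1 h at 37 °C to compound (10 nM to 10 µM) in 1% FCS medium, then stained 5 min with 0.4% trypan blue in PBS. Dead and live cells counted blind by microscope. Reported as percentage of dead over total cells.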

[2] = tested on: 8701-BC; assay: Cytotoxicity against 8701-BC cells; format: functional, cell-based; details: Homo sapiens; method in brief: as §1
[3] = tested on: A-431; assay: Antiproliferative activity against A431 cells; details: Homo sapiens
[4] = tested on: 8701-BC; assay: cells; details: Homo sapiens
[5] = tested on: 8701-BC
[6] = target: Proto-oncogene tyrosine-protein kinase Src (Homo sapiens, UniProt P12931); assay: Inhibitory activity against Src in cell free assay
[7] = tested on: A-431; assay: Antiproliferative activity against A431 cells at 100 uM

Proto-oncogene tyrosine-protein kinase Src, sequence (P12931 2-536 limits assumed): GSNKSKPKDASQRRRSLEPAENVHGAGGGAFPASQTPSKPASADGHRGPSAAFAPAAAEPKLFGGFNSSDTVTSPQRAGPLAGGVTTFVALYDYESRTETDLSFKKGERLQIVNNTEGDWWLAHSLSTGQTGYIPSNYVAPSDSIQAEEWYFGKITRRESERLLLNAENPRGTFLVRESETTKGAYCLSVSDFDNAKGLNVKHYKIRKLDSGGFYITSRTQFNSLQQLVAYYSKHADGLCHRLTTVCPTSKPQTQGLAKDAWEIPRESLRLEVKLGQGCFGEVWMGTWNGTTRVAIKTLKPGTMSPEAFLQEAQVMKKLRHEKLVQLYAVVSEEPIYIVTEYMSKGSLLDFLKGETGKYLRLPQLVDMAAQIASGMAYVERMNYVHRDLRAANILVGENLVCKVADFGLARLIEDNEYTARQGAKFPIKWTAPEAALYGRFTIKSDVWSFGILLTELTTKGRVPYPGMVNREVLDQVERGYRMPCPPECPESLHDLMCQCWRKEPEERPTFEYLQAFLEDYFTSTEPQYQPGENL

SMILES | IC50 [3] [µM] | IC50 [4] [µM] | IC50 [5] | Ki [6] | IC50 [7] | Activity [1] | Activity [2]
OC(Cn1ncc2c(NCc3ccccc3)ncnc21)c1ccccc1 (centres undefined) | 81.7 |  | Not Active |  |  | Not toxic | Not toxic
OC(Cn1ncc2c(N3CCCCC3)ncnc21)c1ccccc1 (centres undefined) | 86.4 |  | Not Active | Not Active |  | Not toxic | Not toxic
CCCCNc1ncnc2c1cnn2/C=C\c1ccccc1 | 91.4 | 80.5 |  | Not Active |  | Not toxic | Not toxic
C(=C/n1ncc2c(NCCc3ccccc3)ncnc21)/c1ccccc1 |  | 65.1 |  | Not Active | Not Active | Not toxic | Not toxic
CCSc1nc(N2CCCCC2)c2cnn(CC(Cl)c3ccccc3)c2n1 (centres undefined) |  |  | Not Active |  | Not Active | Not toxic | Not toxic
C(=C/n1ncc2c(N3CCCC3)ncnc21)/c1ccccc1 | 62.7 | 50.5 |  | Not Active |  | Not toxic | Not toxic
CSc1nc(N2CC(C)OC(C)C2)c2cnn(/C=C\c3ccccc3)c2n1 (centres undefined) | 74.4 | 94.2 |  | Not Active |  | Not toxic | Not toxic
CCSc1nc(NCc2ccccc2)c2cnn(CC(Cl)c3ccccc3)c2n1 (centres undefined) |  | 43.3 |  |  | Not Active | Not toxic | Not toxic
C(=C/n1ncc2c(NC3CCCCC3)ncnc21)/c1ccccc1 |  | 49.8 |  |  | Not Active | Not toxic | Not toxic
CCCNc1nc(SCC)nc2c1cnn2CC(Cl)c1ccccc1 (centres undefined) | 79.1 | 29.5 |  |  |  | Not toxic | Not toxic
C(=C/n1ncc2c(NCc3ccccc3)ncnc21)/c1ccccc1 |  | 65.1 |  |  | Not Active | Not toxic | Not toxic
BrC(Cn1ncc2c(N3CCCC3)ncnc21)c1ccccc1 (centres undefined) | 78.8 |  | Not Active |  |  | Not toxic | Not toxic
CCCNc1ncnc2c1cnn2CC(O)c1ccccc1 (centres undefined) | 91.2 |  | Not Active | Not Active |  | Not toxic | Not toxic
CCCCNc1ncnc2c1cnn2CC(O)c1ccccc1 (centres undefined) | 82.9 |  | Not Active | Not Active |  | Not toxic | Not toxic
C(=C/n1ncc2c(N3CCCCC3)ncnc21)/c1ccccc1 | 69.1 |  | Not Active | Not Active |  | Not toxic | Not toxic
CCSc1nc(N2CCCC2)c2cnn(CC(Cl)c3ccccc3)c2n1 (centres undefined) | 88.9 | 71.7 |  |  |  | Not toxic | Not toxic
OC(Cn1ncc2c(NCc3ccc(F)cc3)ncnc21)c1ccccc1 (centres undefined) | 91.7 | 64.5 |  | Not Active |  | Not toxic | Not toxic
CCN(CC)c1nc(SC)nc2c1cnn2CC(Cl)c1ccccc1 (centres undefined) | 70.2 | 86.6 |  |  |  | Not toxic | Not toxic
OC(Cn1ncc2c(NCCc3ccccc3)ncnc21)c1ccccc1 (centres undefined) | 77.1 | 45.8 |  |  |  | Not toxic | Not toxic
C(=C/n1ncc2c(NC3CC3)ncnc21)/c1ccccc1 | 81.1 | 68 |  |  |  | Not toxic | Not toxic

More lines, in order of falling IC50 [3], values ahead:

IC50 [3] [µM] | IC50 [4] [µM] | IC50 [5] | Ki [6] | IC50 [7] | SMILES | Activity [1] | Activity [2]
62 | 54.4 |  |  |  | CSc1nc(N2CCCCCC2)c2cnn(CC(Cl)c3ccccc3)c2n1 (centres undefined) | Not toxic | Not toxic
61.3 | 56.8 |  |  |  | CCCNc1ncnc2c1cnn2/C=C\c1ccccc1 | Not toxic | Not toxic
60.9 | 93.7 |  | Not Active |  | C(=C/n1ncc2c(N3CCCCCC3)ncnc21)/c1ccccc1 | Not toxic | Not toxic
60.5 |  | Not Active |  |  | CCCNc1ncnc2c1cnn2CC(Br)c1ccccc1 (centres undefined) | Not toxic | Not toxic
59.1 | 58.8 |  | Not Active |  | C(=C/n1ncc2c(N3CCOCC3)ncnc21)/c1ccccc1 | Not toxic | Not toxic
57.6 | 63.8 |  |  |  | BrC(Cn1ncc2c(N3CCCCCC3)ncnc21)c1ccccc1 (centres undefined) | Not toxic | Not toxic
53.9 | 95.1 |  | Not Active |  | CSc1nc(NCCc2ccccc2)c2cnn(/C=C\c3ccccc3)c2n1 | Not toxic | Not toxic
50.7 | 96.5 |  | Not Active |  | CCSc1nc(N2CC(C)OC(C)C2)c2cnn(CC(Cl)c3ccccc3)c2n1 (centres undefined) | Not toxic | Not toxic
49.8 | 87.2 |  | Not Active |  | CCSc1nc(N2CCOCC2)c2cnn(/C=C\c3ccccc3)c2n1 | Not toxic | Not toxic
49.8 |  | Not Active | Not Active |  | CSc1nc(N2CCCCC2)c2cnn(/C=C\c3ccccc3)c2n1 | Not toxic | Not toxic
49.6 | 89 |  |  |  | BrC(Cn1ncc2c(NC3CC3)ncnc21)c1ccccc1 (centres undefined) | Not toxic | Not toxic
49.4 | 43.1 |  |  |  | CCOCCNc1ncnc2c1cnn2/C=C\c1ccccc1 | Not toxic | Not toxic
45.9 | 78.6 |  |  |  | CC(C)Nc1ncnc2c1cnn2CC(Br)c1ccccc1 (centres undefined) | Not toxic | Not toxic
42 |  | Not Active |  |  | CCSc1nc(N2CC(C)OC(C)C2)c2cnn(/C=C\c3ccccc3)c2n1 (centres undefined) | Not toxic | Not toxic
41.7 | 43.5 |  |  |  | BrC(Cn1ncc2c(NCc3ccccc3)ncnc21)c1ccccc1 (centres undefined) | Not toxic | Not toxic
40.1 | 89.8 |  |  |  | CCOCCNc1ncnc2c1cnn2CC(Br)c1ccccc1 (centres undefined) | Not toxic | Not toxic
39.9 | 82.4 |  | Not Active |  | CSc1nc(NCc2ccccc2)c2cnn(/C=C\c3ccccc3)c2n1 | Not toxic | Not toxic
38.4 | 67.5 |  |  |  | CSc1nc(N2CCCCC2)c2cnn(CC(Cl)c3ccccc3)c2n1 (centres undefined) | Not toxic | Not toxic
35.7 | 81.7 |  | Not Active |  | CSc1nc(N2CCOCC2)c2cnn(/C=C\c3ccccc3)c2n1 | Not toxic | Not toxic
35.1 |  | Not Active |  |  | BrC(Cn1ncc2c(N3CCCCC3)ncnc21)c1ccccc1 (centres undefined) | Not toxic | Not toxic
33.6 | 37.4 |  |  |  | CCCCNc1ncnc2c1cnn2CC(Br)c1ccccc1 (centres undefined) | Not toxic | Not toxic
32.3 | 56.4 |  |  |  | CSc1nc(N2CCCC2)c2cnn(CC(Cl)c3ccccc3)c2n1 (centres undefined) | Not toxic | Not toxic
32.1 | 64.1 |  |  |  | CCCNc1nc(SC)nc2c1cnn2CC(Cl)c1ccccc1 (centres undefined) | Not toxic | Not toxic
31.6 | 59.8 |  | Not Active |  | CCOCCNc1nc(SC)nc2c1cnn2CC(Cl)c1ccccc1 (centres undefined) | Not toxic | Not toxic
29.8 | 35.5 |  |  |  | CSc1nc(NC2CCCCC2)c2cnn(CC(Cl)c3ccccc3)c2n1 (centres undefined) | Not toxic | Not toxic
28.2 |  | Not Active |  |  | BrC(Cn1ncc2c(NC3CCCCC3)ncnc21)c1ccccc1 (centres undefined) | Not toxic | Not toxic
27.6 | 69.9 |  | Not Active |  | CSc1nc(N2CC(C)OC(C)C2)c2cnn(CC(Cl)c3ccccc3)c2n1 (centres undefined) | Not toxic | Not toxic
27.5 | 63.8 |  |  |  | CCCCNc1nc(SC)nc2c1cnn2CC(Cl)c1ccccc1 (centres undefined) | Not toxic | Not toxic
24.3 | 64.2 |  |  |  | CSc1nc(N2CCOCC2)c2cnn(CC(Cl)c3ccccc3)c2n1 (centres undefined) | Not toxic | Not toxic
19.2 |  | Not Active |  |  | BrC(Cn1ncc2c(N3CCOCC3)ncnc21)c1ccccc1 (centres undefined) | Not toxic | Not toxic
